# Measured values from ChEMBL document CHEMBL4130477, “Metabolites from the Plant Endophytic Fungus Aspergillus sp. CPCC 400735 and Their Anti-HIV Activities” (J Nat Prod, 2017).
# The source made the active and inactive calls. No cut-off for these calls is given here.
# Key:
# [1] = tested on: Human immunodeficiency virus 1; assay: Antiviral activity against VSV-G pseudotyped HIV1 infected in human SupT1 cells at 100 uM after 48 hrs by luciferase reporter gene assay relative to control; assay type: functional; conditions: for inhibition at 100 µM: Human immunodeficiency virus 1, SUP-T1, 48 h
# Procedure, shortened: (§1)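 VSV-G pseudotyped HIV-1 (pNL-Luc-E plus pHIT/G) was made by […] (2 × 105), harvested at 48 h through a 0.45 μm filter, and quantified by p24 ELISA. […] Compounds were screened at 100 μM; IC50 was determined for those above 60% inhibition.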
# [2] = tested on: Human immunodeficiency virus 1; assay: Antiviral activity against VSV-G pseudotyped HIV1 infected in human SupT1 cells after 48 hrs by luciferase reporter gene assay; assay type: functional, organism-based; conditions: Human immunodeficiency virus 1, SUP-T1, 48 h; procedure, shortened: as §1
# [3] = Cytotoxicity against human SupT1 cells assessed as decrease in cell viability after 48 hrs by CCK-8 assay; assay type: cell-based, SUP-T1
compound,measurement,setting,value
COC(OC)C1CCC(C(C)(C)O)OC1CC/C(C)=C/CC/C(C)=C/C[C@]1(O)C(=O)c2c(O)cc(C)c3c(O)c(C)c(O)c(c23)C1=O (stereo partly drawn),inhibition at 100 µM,[1],99.8%
same,IC50,[2],2.4 µM
same,CC50 at 48 h,[3],> 100 µM
O=C1O/C(=C\c2ccc(O)cc2)C(O)=C1c1ccc(O)c(O)c1,inhibition at 100 µM,[1],74.8%
same,IC50,[2],72.4 µM
same,CC50 at 48 h,[3],> 100 µM
C/C1=C\CC(=O)O[C@@]23C(=O)N[C@@H](Cc4ccccc4)[C@@H]2[C@H](C)[C@@]2(C)O[C@H]2[C@@H]3/C=C/C[C@H](C)C1=O,inhibition at 100 µM,[1],81.5%
same,IC50,[2],41.6 µM
same,CC50 at 48 h,[3],98.6 µM
C/C(=C\CC/C(C)=C/C[C@]1(O)C(=O)c2c(O)cc(C)c3c(O)c(C)c(O)c(c23)C1=O)CC/C=C(\CO)CC[C@@H](O)C(C)(C)O,inhibition at 100 µM,[1],98.6%
same,IC50,[2],22.1 µM
same,CC50 at 48 h,[3],> 100 µM
COC(=O)[C@]1(Cc2ccc(O)cc2)OC(=O)C(O)=C1c1ccc(O)cc1,inhibition at 100 µM,[1],60.8%
same,IC50,[2],84.5 µM
same,CC50 at 48 h,[3],> 100 µM
COc1cc(/C=C2\OC(=O)C(c3ccc(O)cc3)=C2O)ccc1O,inhibition,[1],inactive
COC1=C(c2ccc(O)cc2)[C@@H](Cc2ccc(O)cc2)OC1=O,inhibition at 100 µM,[1],72.8%
same,IC50,[2],68.7 µM
same,CC50 at 48 h,[3],96.5 µM
O=C1Nc2ccc(Cl)cc2[C@@](C#CC2CC2)(C(F)(F)F)O1 [EFAVIRENZ],IC50,[2],0.0004 µM
COC(=O)c1cc(O)cc(OC)c1Oc1cc(C)cc(O)c1C(=O)O [ASTERRIC ACID],inhibition at 100 µM,[1],8.53%
CC1=C(C)[C@H]2[C@H](Cc3ccccc3)NC(=O)[C@@]2(O)[C@@H](/C=C/C[C@H](C)C(=O)[C@H](C)O)[C@@H]1O [CYTOCHALASIN Z13],inhibition at 100 µM,[1],44.9%
CC1=C(C)[C@H]2[C@H](Cc3ccccc3)NC(=O)[C@]23OC(=O)C/C=C(/C)C(=O)[C@@H](C)C/C=C/[C@H]3[C@@H]1O,inhibition at 100 µM,[1],79.5%
same,IC50,[2],28.9 µM
same,CC50 at 48 h,[3],70.8 µM
Cc1c(O)c(O)c(O)c(C=O)c1-c1cc2c(C=O)c(C)c(O)c(O)c2o1,inhibition at 100 µM,[1],94.7%
same,IC50,[2],20.2 µM
same,CC50 at 48 h,[3],> 100 µM
COc1cc(/C=C2\OC(=O)C(c3ccc(O)cc3)=C2O)cc(O)c1O,inhibition at 100 µM,[1],69.8%
same,IC50,[2],78.3 µM
same,CC50 at 48 h,[3],> 100 µM
COc1cc(/C=C2\OC(=O)C(c3ccc(O)cc3)=C2O)cc(OC)c1O,inhibition at 100 µM,[1],52.3%
same,IC50,[2],43.7 µM
same,CC50 at 48 h,[3],> 100 µM
COC(=O)[C@]1(Cc2ccc(O)cc2)OC(=O)C(OC)=C1c1ccc(O)cc1,inhibition at 100 µM,[1],68.7%
same,IC50,[2],74.8 µM
same,CC50 at 48 h,[3],> 100 µM
O=C1O/C(=C\c2ccc(O)cc2)C(O)=C1c1ccc(O)cc1,inhibition,[1],inactive
C/C(=C\CC/C(C)=C/C[C@]1(O)C(=O)c2c(O)cc(C)c3c(O)c(C)c(O)c(c23)C1=O)CC/C=C(/CC[C@@H](O)C(C)(C)O)C(=O)O,inhibition at 100 µM,[1],48.1%
COC(=O)[C@@]1(Cc2ccc3c(c2)C[C@H](O)C(C)(C)O3)OC(=O)C(OC)=C1c1ccc(O)cc1,inhibition at 100 µM,[1],84.8%
same,IC50,[2],48 µM
same,CC50 at 48 h,[3],93 µM
CC(C)=CCC/C(=C/CC/C(C)=C/CC/C(C)=C/C[C@]1(O)C(=O)c2c(O)cc(C)c3c(O)c(C)c(O)c(c23)C1=O)CO,inhibition at 100 µM,[1],100%
same,IC50,[2],4.5 µM
same,CC50 at 48 h,[3],> 100 µM
COC(=O)c1cc(O)cc(OC)c1C(=O)c1c(O)cc(C)cc1O [SULOCHRIN],inhibition at 100 µM,[1],53.8%
CC1=C(C)[C@H]2[C@H](Cc3ccccc3)NC(=O)[C@]23OC(=O)/C=C/[C@@](C)(O)C[C@@H](C)C/C=C/[C@H]3[C@@H]1O [CYTOCHALASIN Z9],inhibition at 100 µM,[1],98.7%
same,IC50,[2],14.4 µM
same,CC50 at 48 h,[3],> 100 µM
C/C(=C\CC/C(C)=C/C[C@]1(O)C(=O)c2c(O)cc(C)c3c(O)c(C)c(O)c(c23)C1=O)CC/C=C(\CC[C@@H](O)C(C)(C)O)C(=O)O,inhibition at 100 µM,[1],96.8%
same,IC50,[2],32.6 µM
same,CC50 at 48 h,[3],78.6 µM
COC(=O)[C@@]1(Cc2ccc(O)c(C[C@@H](O)C(C)(C)O)c2)OC(=O)C(OC)=C1c1ccc(O)cc1,inhibition at 100 µM,[1],64.3%
same,IC50,[2],82.3 µM
same,CC50 at 48 h,[3],94.3 µM
Nc1ccn([C@@H]2CS[C@H](CO)O2)c(=O)n1 [LAMIVUDINE],IC50,[2],0.1 µM
COc1cc(O)cc(C(=O)O)c1Oc1cc(C)cc(O)c1C(=O)O,inhibition at 100 µM,[1],25.5%
Cc1c(O)c(O)c2c(c1C=O)[C@@H]1O[C@H](O2)c2c(C)c(O)c(O)c(O)c2C1=O,inhibition at 100 µM,[1],99.9%
same,IC50,[2],6.6 µM
same,CC50 at 48 h,[3],> 100 µM
Cc1c(O)c(O)c(O)c2c1COC2,inhibition at 100 µM,[1],90.8%
same,IC50,[2],49.3 µM
same,CC50 at 48 h,[3],91.4 µM
O=C1O/C(=C\c2ccc(O)c(O)c2)C(O)=C1c1ccc(O)cc1,inhibition at 100 µM,[1],72.3%
same,IC50,[2],40 µM
same,CC50 at 48 h,[3],> 100 µM
CC1=C(C)[C@H]2[C@H](Cc3ccccc3)NC(=O)[C@]23OC(=O)/C=C/[C@H](C)[C@H](O)[C@@H](C)C/C=C/[C@H]3[C@@H]1O,inhibition at 100 µM,[1],100%
same,IC50,[2],9.2 µM
same,CC50 at 48 h,[3],> 100 µM
O=C1O[C@H](Cc2ccc(O)cc2)C(c2ccc(O)cc2)=C1O,inhibition at 100 µM,[1],62.2%
same,IC50,[2],54.2 µM
same,CC50 at 48 h,[3],> 100 µM
COC(=O)c1cc(O)cc(OC)c1C(=O)c1c(O)c(Cl)c(C)c(Cl)c1O [DIHYDROGEODIN],inhibition at 100 µM,[1],91.1%
same,IC50,[2],56.3 µM
same,CC50 at 48 h,[3],> 100 µM
COC(=O)c1cc(O)cc(OC)c1Oc1c(Cl)c(C)c(Cl)c(O)c1C(=O)O,inhibition,[1],inactive
C[C@H]1/C=C/OC(=O)O[C@@]23C(=O)N[C@@H](Cc4ccccc4)[C@@H]2[C@H](C)[C@@]2(C)OC2[C@@H]3/C=C/C[C@H](C)C1=O (stereo partly drawn),inhibition at 100 µM,[1],54.3%
C=C1[C@@H](C)[C@H]2[C@H](Cc3ccccc3)NC(=O)[C@]23OC(=O)/C=C/[C@H](C)[C@H](O)[C@@H](C)C/C=C/[C@H]3[C@@H]1O,inhibition at 100 µM,[1],100%
same,IC50,[2],25.8 µM
same,CC50 at 48 h,[3],95.1 µM
COC(=O)[C@@]1(Cc2ccc(O)c(C[C@H](O)C(C)(C)O)c2)OC(=O)C(OC)=C1c1ccc(O)cc1,inhibition at 100 µM,[1],73.4%
same,IC50,[2],67.2 µM
same,CC50 at 48 h,[3],> 100 µM
